Test results taken from ChEMBL document CHEMBL4689842, “EUbOPEN Chemogenomics Library wave 1” (2021).

How the values were obtained:
Assay type in all cases: toxicity, cell-based
[1] = system: Fibroblast; assay: Multiplex assay against human fibroblast
Outline: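 Live cells were stained at seeding with Hoechst33342, BioTracker Green Microtubule Cytoskeleton Dye, MitoTracker Red and Annexin V Alexa Fluor 680. Following compound addition, they were imaged on a CQ1 microscope at 37°C and 5% CO2 and gated by CellPathfinder machine learning into Hoechst high-intensity objects or normal cells, with normal cells split into healthy, pyknosed or fragmented nuclei and pyknosed cells into mitotic or apoptotic. Tubulin, mitochondrial-mass and membrane-permeability phenotypes are per cents of healthy-nucleus cells.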

[2] = system: HEK-293T; assay: Incucyte cell viability with HEK293T; settings: human, 10 µM, compound concentration 10 uM; note: filed as whole numbers so only -1 and 0 and 1 occur
[3] = system: Fibroblast; assay: Incucyte cell viability with human fibroblast; settings: 10 µM, compound concentration 10 uM; note: filed as whole numbers so only -1 and 0 and 1 occur
[4] = system: U2OS; assay: Incucyte cell viability with U2OS; settings: human, 10 µM, compound concentration 10 uM; note: filed as whole numbers so only -1 and 0 and 1 occur
[5] = 12 h, 1 µM, compound concentration 1 uM, replicate 1
[6] = 12 h, 1 µM, compound concentration 1 uM, replicate 2
[7] = 12 h, 10 µM, compound concentration 10 uM, replicate 1
[8] = 12 h, 10 µM, compound concentration 10 uM, replicate 2
[9] = 24 h, 1 µM, compound concentration 1 uM, replicate 1
[10] = 24 h, 1 µM, compound concentration 1 uM, replicate 2
[11] = 24 h, 10 µM, compound concentration 10 uM, replicate 1
[12] = 24 h, 10 µM, compound concentration 10 uM, replicate 2
[13] = 48 h, 1 µM, compound concentration 1 uM, replicate 1
[14] = 48 h, 1 µM, compound concentration 1 uM, replicate 2
[15] = 48 h, 10 µM, compound concentration 10 uM, replicate 1
[16] = 48 h, 10 µM, compound concentration 10 uM, replicate 2
[17] = 6 h, replicate number 1, timepoint 6 hours
[18] = 12 h, replicate number 1, timepoint 12 hours
[19] = 18 h, replicate number 1, timepoint 18 hours
[20] = 24 h, replicate number 1, timepoint 24 hours
[21] = 0 h, replicate number 1, timepoint 0 hours
[22] = 18 h, replicate number 2, timepoint 18 hours

Compound: Nc1ccc(C(=O)Nc2cccc(-c3nc(N4CCOCC4)c4oc5ncccc5c4n3)c2)cn1
- Population Apoptotic (%) [1, 5]: 63%
- Population Fragmented Nuclei (%) [1, 5]: 24%
- Population Healthy Nuclei (%) [1, 5]: 43%
- Population Hoechst High Intensity Objects (%) [1, 5]: 14%
- Population Mitochondria Different-Phenotype (%) [1, 5]: 4%
- Population Mitotic Cells (%) [1, 5]: 36%
- Population Normal (%) [1, 5]: 85%
- Population Pyknosed Nuclei (%) [1, 5]: 31%
- Population Tubulin-Different-Phenotype (%) [1, 5]: 60%
- Total Cell Count [1, 5]: 134
- Population Apoptotic (%) [1, 6]: 9%
- Population Fragmented Nuclei (%) [1, 6]: 20%
- Population Healthy Nuclei (%) [1, 6]: 61%
- Population Hoechst High Intensity Objects (%) [1, 6]: 10%
- Population Mitochondria Different-Phenotype (%) [1, 6]: 21%
- Population Mitotic Cells (%) [1, 6]: 90%
- Population Normal (%) [1, 6]: 89%
- Population Pyknosed Nuclei (%) [1, 6]: 17%
- Population Tubulin-Different-Phenotype (%) [1, 6]: 28%
- Total Cell Count [1, 6]: 55
- Population Apoptotic (%) [1, 7]: 54%
- Population Fragmented Nuclei (%) [1, 7]: 57%
- Population Healthy Nuclei (%) [1, 7]: 28%
- Population Hoechst High Intensity Objects (%) [1, 7]: 41%
- Population Mitochondria Different-Phenotype (%) [1, 7]: 9%
- Population Mitotic Cells (%) [1, 7]: 45%
- Population Normal (%) [1, 7]: 58%
- Population Pyknosed Nuclei (%) [1, 7]: 13%
- Population Tubulin-Different-Phenotype (%) [1, 7]: 80%
- Total Cell Count [1, 7]: 554
- Population Apoptotic (%) [1, 8]: 51%
- Population Fragmented Nuclei (%) [1, 8]: 62%
- Population Healthy Nuclei (%) [1, 8]: 15%
- Population Hoechst High Intensity Objects (%) [1, 8]: 19%
- Population Mitochondria Different-Phenotype (%) [1, 8]: 76%
- Population Mitotic Cells (%) [1, 8]: 48%
- Population Normal (%) [1, 8]: 80%
- Population Pyknosed Nuclei (%) [1, 8]: 22%
- Population Tubulin-Different-Phenotype (%) [1, 8]: 90%
- Total Cell Count [1, 8]: 69
- Population Apoptotic (%) [1, 9]: 38%
- Population Fragmented Nuclei (%) [1, 9]: 38%
- Population Healthy Nuclei (%) [1, 9]: 39%
- Population Hoechst High Intensity Objects (%) [1, 9]: 16%
- Population Mitochondria Different-Phenotype (%) [1, 9]: 3%
- Population Mitotic Cells (%) [1, 9]: 61%
- Population Normal (%) [1, 9]: 83%
- Population Pyknosed Nuclei (%) [1, 9]: 21%
- Population Tubulin-Different-Phenotype (%) [1, 9]: 64%
- Total Cell Count [1, 9]: 169
- Population Apoptotic (%) [1, 10]: 21%
- Population Fragmented Nuclei (%) [1, 10]: 28%
- Population Healthy Nuclei (%) [1, 10]: 52%
- Population Hoechst High Intensity Objects (%) [1, 10]: 5%
- Population Mitochondria Different-Phenotype (%) [1, 10]: 42%
- Population Mitotic Cells (%) [1, 10]: 78%
- Population Normal (%) [1, 10]: 95%
- Population Pyknosed Nuclei (%) [1, 10]: 18%
- Population Tubulin-Different-Phenotype (%) [1, 10]: 27%
- Total Cell Count [1, 10]: 57
- Population Apoptotic (%) [1, 11]: 68%
- Population Fragmented Nuclei (%) [1, 11]: 53%
- Population Healthy Nuclei (%) [1, 11]: 32%
- Population Hoechst High Intensity Objects (%) [1, 11]: 46%
- Population Mitochondria Different-Phenotype (%) [1, 11]: 30%
- Population Mitotic Cells (%) [1, 11]: 31%
- Population Normal (%) [1, 11]: 53%
- Population Pyknosed Nuclei (%) [1, 11]: 13%
- Population Tubulin-Different-Phenotype (%) [1, 11]: 76%
- Total Cell Count [1, 11]: 514
- Population Apoptotic (%) [1, 12]: 84%
- Population Fragmented Nuclei (%) [1, 12]: 60%
- Population Healthy Nuclei (%) [1, 12]: 5%
- Population Hoechst High Intensity Objects (%) [1, 12]: 19%
- Population Mitochondria Different-Phenotype (%) [1, 12]: 100%
- Population Mitotic Cells (%) [1, 12]: 15%
- Population Normal (%) [1, 12]: 80%
- Population Pyknosed Nuclei (%) [1, 12]: 34%
- Population Tubulin-Different-Phenotype (%) [1, 12]: 100%
- Total Cell Count [1, 12]: 80
- Population Apoptotic (%) [1, 13]: 66%
- Population Fragmented Nuclei (%) [1, 13]: 47%
- Population Healthy Nuclei (%) [1, 13]: 45%
- Population Hoechst High Intensity Objects (%) [1, 13]: 17%
- Population Mitochondria Different-Phenotype (%) [1, 13]: 0%
- Population Mitotic Cells (%) [1, 13]: 33%
- Population Normal (%) [1, 13]: 82%
- Population Pyknosed Nuclei (%) [1, 13]: 7%
- Population Tubulin-Different-Phenotype (%) [1, 13]: 60%
- Total Cell Count [1, 13]: 190
- Population Apoptotic (%) [1, 14]: 0%
- Population Fragmented Nuclei (%) [1, 14]: 58%
- Population Healthy Nuclei (%) [1, 14]: 41%
- Population Hoechst High Intensity Objects (%) [1, 14]: 25%
- Population Mitochondria Different-Phenotype (%) [1, 14]: 3%
- Population Mitotic Cells (%) [1, 14]: 0%
- Population Normal (%) [1, 14]: 74%
- Population Pyknosed Nuclei (%) [1, 14]: 0%
- Population Tubulin-Different-Phenotype (%) [1, 14]: 76%
- Total Cell Count [1, 14]: 205
- Population Apoptotic (%) [1, 15]: 51%
- Population Fragmented Nuclei (%) [1, 15]: 51%
- Population Healthy Nuclei (%) [1, 15]: 25%
- Population Hoechst High Intensity Objects (%) [1, 15]: 49%
- Population Mitochondria Different-Phenotype (%) [1, 15]: 46%
- Population Mitotic Cells (%) [1, 15]: 48%
- Population Normal (%) [1, 15]: 50%
- Population Pyknosed Nuclei (%) [1, 15]: 23%
- Population Tubulin-Different-Phenotype (%) [1, 15]: 78%
- Total Cell Count [1, 15]: 516
- Population Apoptotic (%) [1, 16]: 100%
- Population Fragmented Nuclei (%) [1, 16]: 82%
- Population Healthy Nuclei (%) [1, 16]: 14%
- Population Hoechst High Intensity Objects (%) [1, 16]: 67%
- Population Mitotic Cells (%) [1, 16]: 0%
- Population Normal (%) [1, 16]: 32%
- Population Pyknosed Nuclei (%) [1, 16]: 2%
- Population Tubulin-Different-Phenotype (%) [1, 16]: 73%
- Total Cell Count [1, 16]: 323
- Growth Rate ([2]; 0 h, replicate number 2, timepoint 0 hours): 0
- Growth Rate [2, 17]: 0
- Growth Rate [2, 18]: 0
- Growth Rate [2, 19]: 0
- Growth Rate [2, 20]: 0
- Growth Rate [3, 21]: 0
- Growth Rate [3, 17]: 0
- Growth Rate [3, 18]: 0
- Growth Rate [3, 19]: 0
- Growth Rate [3, 22]: 1
- Growth Rate [3, 20]: 0
- Growth Rate [4, 21]: 0
- Growth Rate [4, 17]: 1
- Growth Rate [4, 18]: 0
- Growth Rate [4, 19]: 0
- Growth Rate [4, 22]: 1
- Growth Rate [4, 20]: 0
